# Data reported in article PMC4723301 (Experimental biology and medicine (Maywood, N.J.), 2015).
# Columns and labels:
# Cyp 2C9 = Cyp 2C9 (Homo sapiens, UniProt P11712); details: 24 h, 10 μM
# hepatocytes [1] = test: Apoptosis, cytochrome C biosensor in sentinel hepatocytes; format: cell-based, human; details: for Effect on hepatocellular apoptosis biosensor: 600 μM caffeine, 28 days
# [2] = test system: human alpha- smooth muscle actin (alpha-SMA); test: Indirect immunofluorescence of alpha-SMA in SQL-SAL; format: cell-based
# How it was run: (§1)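 Human liver model in a perfused microfluidic device: primary hepatocytes, EA.hy926, U937 and LX-2 cells, with the LX-2 cells in collagen. The LX-2 cells are transduced with pLVX-IRES-mito-mKate2 for identification. Perfusion at 5 µL/h with HMM plus 100 nM dexamethasone at 37℃, 5% CO2; test compound in 1% DMSO. On day 21, paraformaldehyde-fixed and stained by indirect immunofluorescence. Value is the ratio of average cellular antibody intensity in stellate versus non-stellate cells; equal-variance t-test.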
# [3] = test system: collagen type 1, alpha 2 (COL1A2); test: Indirect immunofluorescence of COL1A2 in SQL-SAL; format: cell-based, human; details: 30nM methotrexate, day 21, relative to vehicle control (p ≤ 0.05)
# How it was run: as §1
# LX-2 stellate cells = test: LX-2 stellate cell migration in SQL-SAL; format: cell-based, human; details: 30 nM methotrexate, days 4 and 7, vs vehicle control (p ≤ 0.05)
# LX2 cultures = details: human
# SQL-SAL [4] = test: Albumin secretion in efflux media of SQL-SAL devices
# SQL-SAL [5] = test: Urea secretion in efflux media of SQL-SAL devices
# SQL-SAL [6] = test: LDH leakage in efflux media of SQL-SAL devices; details: for Days with significant LDH release (p≤0.05): vs vehicle
# hepatocytes [7] = test: Bile; format: cell-based, human; details: 50 μM troglitazone, day 10 devices, 10-min intervals for 60 min, vs vehicle (1% DMSO)
# SQL-SAL [8] = details: human, 180 μM
# [9] = Albumin secretion in efflux media of SQL-SAL devices; details: human
# [10] = Urea secretion in efflux media of SQL-SAL devices; details: human
# SQL-SAL [11] = test: SQL-SAL toxicity testing, overall response; details: 28μM troglitazone, over 21 days
# hepatocytes [12] = test: Mitochondrial-targeted ROS biosensor in sentinel hepatocytes; format: cell-based, human; details: troglitazone, measured over 24 h
# hepatocytes [13] = test: Hepatocyte area by HCA in SQL-SAL; details: 200 μM trovafloxacin (40 × Cmax) with 1 μg/mL LPS
# [14] = 28 μM troglitazone versus caffeine control
# [15] = 180 μM troglitazone, starting at day 1 of treatment
# Sequence of Cyp 2C9 (P11712 whole entry): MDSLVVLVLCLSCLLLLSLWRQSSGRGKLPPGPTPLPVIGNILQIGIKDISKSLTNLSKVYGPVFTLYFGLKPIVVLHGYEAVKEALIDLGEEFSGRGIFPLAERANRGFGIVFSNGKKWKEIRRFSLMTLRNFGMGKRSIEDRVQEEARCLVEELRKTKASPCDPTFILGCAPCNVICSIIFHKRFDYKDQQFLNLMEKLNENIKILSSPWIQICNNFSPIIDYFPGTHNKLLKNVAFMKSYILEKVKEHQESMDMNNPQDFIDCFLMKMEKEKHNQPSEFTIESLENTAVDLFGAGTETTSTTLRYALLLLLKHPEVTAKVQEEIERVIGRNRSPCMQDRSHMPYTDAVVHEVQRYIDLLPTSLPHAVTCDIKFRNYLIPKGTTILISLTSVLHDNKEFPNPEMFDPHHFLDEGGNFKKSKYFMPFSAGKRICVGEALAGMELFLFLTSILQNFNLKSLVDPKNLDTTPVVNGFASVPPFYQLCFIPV
structure (smiles),measurement,setting,value
"O=C(O)Cc1ccccc1Nc1c(Cl)cccc1Cl [Diclofenac, diclofenac]",Metabolite found in efflux media (AUC),Cyp 2C9,36943 ±28302
Cn1c(=O)c2c(ncn2C)n(C)c1=O [caffeine],Effect on hepatocellular apoptosis biosensor,hepatocytes [1],no appreciable effect
same,Effect on hepatocellular apoptosis biosensor,hepatocytes [1]; listed as Caffeine,no significant effect
CN(Cc1cnc2nc(N)nc(N)c2n1)c1ccc(C(=O)N[C@@H](CCC(=O)O)C(=O)O)cc1 [methotrexate],Expression of human alpha-SMA in LX-2 stellate cells,"[2]; 30nM methotrexate, day 21, relative to vehicle control (p ≤ 0.05)",increased
same,alpha-SMA expression in hepatocytes,[2]; methotrexate treatment,increased
same,"Expression of collagen, type 1, alpha 2 (COL1A2) in LX-2 stellate cells",[3],increased
same,LX-2 stellate cells proximal to the hepatocyte layer,LX-2 stellate cells,significantly accumulate
same,maximum tolerated concentration,LX2 cultures,100 nM
CS(=O)(=O)Nc1ccc([N+](=O)[O-])cc1Oc1ccccc1 [nimesulide],Change in albumin,SQL-SAL [4]; 210 μM nimesulide (10 × Cmax),decreases
same,Change in urea,SQL-SAL [5]; 210 μM nimesulide (10 × Cmax),decreases
same,Apoptotic hepatocytes,hepatocytes [1]; 210 μM nimesulide (10 × Cmax),rapid increase
same,Effect on LDH,SQL-SAL [6]; 210 μM nimesulide (10 × Cmax),rapid release
Cc1c(C)c2c(c(C)c1O)CCC(C)(COc1ccc(CC3SC(=O)NC3=O)cc1)O2 (stereo not shown) [troglitazone],CMFDA uptake and canalicular efflux,hepatocytes [7],slower uptake and inhibition of efflux
same,Acute toxicity produced within,SQL-SAL [8],2 to 4 days
same,half-life at 28 μM,[9],~11 days
same,half-life at 180 μM,[9],~3 days
same,Change in albumin,SQL-SAL [4]; [14],gradual decrease
same,Change in albumin,SQL-SAL [4]; [15],sharp decrease
same,Days with significant decline in albumin secretion (p≤ 0.05),SQL-SAL [4]; troglitazone 28 μM (4 × Cmax),18 to 28 days
same,Days with significant decline in albumin secretion (p≤ 0.05),SQL-SAL [4]; troglitazone 180μM (30 × Cmax),4 to 10 days
same,half-life at 28 μM,[10],~12 days
same,half-life at 180 μM,[10],~3 days
same,Change in urea,SQL-SAL [5]; [14],gradual decrease
same,Change in urea,SQL-SAL [5]; [15],sharp decrease
same,Days with significant decline in urea secretion (p ≤ 0.05),SQL-SAL [5]; troglitazone 28 μM (4 × Cmax),4 to 28 days
same,Days with significant decline in urea secretion (p ≤ 0.05),SQL-SAL [5]; troglitazone 180μM (30 × Cmax),4 to 10 days
same,Toxic response,SQL-SAL [11],gradual and much delayed toxic response
same,Induction of apoptosis (loss of mitochondrial cytochrome C biosensor intensity) began on day,hepatocytes [1]; 28 μM troglitazone,10 days
same,Induction of apoptosis (loss of mitochondrial cytochrome C biosensor intensity) began on day,hepatocytes [1]; 180 μM troglitazone,1 days
same,"Days with significant levels (p ≤ 0.05) of apoptosis, cytochrome C biosensor",hepatocytes [1]; troglitazone 28 μM,16 to 28 days
same,"Days with significant levels (p ≤ 0.05) of apoptosis, cytochrome C biosensor",hepatocytes [1]; troglitazone 180 μM,1 to 15 days
same,"ROS, mitochondrial-targeted ROS biosensor",hepatocytes [12],increase in ROS
same,"Overt cytotoxicity, measured as LDH release, delayed until day","SQL-SAL [6]; 28 μM (4 × Cmax) troglitazone, continuous perfusion, vs 600 μM caffeine",13 days
same,"Overt cytotoxicity, measured as LDH release, found on day","SQL-SAL [6]; 180 μM (30 × Cmax) troglitazone, continuous perfusion, vs 600 μM caffeine",4 days
same,Peak LDH release,SQL-SAL [6]; troglitazone 180nM (30 × Cmax),~4 days
same,Days with significant LDH release (p≤0.05),SQL-SAL [6]; troglitazone 180nM (30 × Cmax),4 to 6 days
same,Peak LDH loss,SQL-SAL [6]; troglitazone 28 μM (4 × Cmax),~13 days
same,Days with significant LDH release (p≤0.05),SQL-SAL [6]; troglitazone 28 μM (4 × Cmax),13 to 15 days
N[C@@H]1[C@H]2CN(c3nc4c(cc3F)c(=O)c(C(=O)O)cn4-c3ccc(F)cc3F)C[C@@H]12 [trovafloxacin],Change in hepatocyte area,hepatocytes [13],decrease in hepatocyte area
same,LDH leakage,"SQL-SAL [6]; 200 μM (40 × Cmax) trovafloxacin co-incubated with 1 μg/mL LPS, 3 and 5 days",Increased LDH leakage
